Experimental findings from the RNAGym collection of RNA variant scans (doi:10.1126/science.aae0568) are described below.

Sequences and labels used below:
B1: tRNA (parent)
chain: GUUCCGUUGGCGUAAUGGUAACGCGUCUCCCUCCUAAGGAGAAGACUGCGGGUUCGAGUCCCGUACGGAACG

This sample holds only a part of the variants without activity. Bounds are passed on as bounds.

This data set covers variants of B1. Put plainly: yeast fitness relative to wild type (ratio to wild type); higher = fitter; tRNA-Arg(CCU), competitive growth, 37 C, YPD. An outline of the steps:
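The tRNA-Arg(CCU) gene variants were made by chemical synthesis with a 3% per-site mutation rate at 69 sites and inserted at the native genomic locus of Saccharomyces cerevisiae. After pooling, the strains were competed in YPD at 37°C for 24 hours in six parallel replicates. Gene amplicons from the start population and each end population were read by 100-nucleotide paired-end sequencing, and Darwinian fitness relative to wild type was taken from genotype frequency changes. Genotypes needed ≥ 100 starting reads, and estimates < 0.5 were set to 0.5.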
Consider A15G G63C, for which the yeast fitness was 0.918.

Regarding A15G G52A G67U, the yeast fitness was at most 0.5. To A15U C27U G48C belongs 0.587; to A15G G48A, 0.879. Take A15G G48C: the yeast fitness was determined as 0.841. With A15G U32G A40C, the yeast fitness is at most 0.5. As to A15G C34G A37U C49G, the yeast fitness is at most 0.5. To A15G G17A belongs 0.881. To A15U C24G G38A belongs 0.551; to A15G U19A U28A C55A A65U, at most 0.5.

A15U C27G U54A: the yeast fitness was at most 0.5. With A15U A20G A43C, the yeast fitness was 0.593. In the case of A15U C24U A40U G41C U64C it was 0.647; in that of A15U A20G C55U G63C, at most 0.5.

A15G C34U A40U: the yeast fitness was at most 0.5.

A15U G17A U53C C66U A69U: the yeast fitness is at most 0.5. On to A15U A45C C46A C66U, for which the yeast fitness is at most 0.5. To A15G C49G C62G belongs at most 0.5. Take A15U G23C C33A: the yeast fitness was at most 0.5. To A15U C24U A37G U54C C66A belongs at most 0.5; to A15U A20G C27A C29A U47G C60G, at most 0.5; to A15U A21C G23C C55A U64A A65C, at most 0.5. In the case of A15U C31A C60G it was at most 0.5; in that of A15U G58C A70U, 0.643. In the case of A15G G50A it was 0.929; in that of A15G G50C C60U, at most 0.5. Regarding A15U C27U C34U G41C U47G, the yeast fitness was found to be 0.555.

Turning to A15U A21C C24G C29U A42C G56U U59A, the yeast fitness was at most 0.5. In the case of A15U C49U it was 0.731; in that of A15G G25C G48A, 0.637; in that of A15U G18A G58A, at most 0.5. To A15G U26G G41A G56A belongs at most 0.5; to A15G U35A A65C, at most 0.5; to A15U G18C G23C C24G, at most 0.5. As for A15U C24G A42C C55U G68U, the yeast fitness was at most 0.5.

With A15U G41C, the yeast fitness was 0.784. In the case of A15U G23A C49G it was 0.583. To A15U A37G C66G belongs at most 0.5; to A15G U19A U28A, at most 0.5; to A15U A36G C55G, 0.565. Consider A15G U35A, for which the yeast fitness was determined as 0.602.

As for A15G G58A G63A G68C, the yeast fitness was at most 0.5. To A15U A21G C29U G44C C55A G56C belongs at most 0.5; to A15U C24G A42C, at most 0.5; to A15G G44C A65C, at most 0.5. Take A15U C29G G48A A69U: the yeast fitness was at most 0.5. With A15U G17A C29G, the yeast fitness is at most 0.5. As for A15G U54C C66A, the yeast fitness is at most 0.5. For A15G U28G, the yeast fitness came to 0.646. In the case of A15G G17C C33A C46A G52A G63C it was at most 0.5; in that of A15G U64C A69C, 0.775; in that of A15U G18C C24G C46A U64C A69G, 0.513. Turning to A15G G67C, the yeast fitness was determined as 0.706. To A15G G67U belongs 0.662; to A15G G67A, 0.868. To A15G G23C G38C G52C U54C G58A belongs at most 0.5. As for A15G U26G C30U A40U G52A, the yeast fitness was at most 0.5.

In the case of A15G G51A A70U, the yeast fitness worked out at 0.533.

Turning to A15G U28C A37C A70U, the yeast fitness is at most 0.5. In the case of A15G G56A it was 0.971; in that of A15G C49G, 0.782.

Take A15G G39C C46U: the yeast fitness is 0.689. Consider A15G C31A A65G, for which the yeast fitness was at most 0.5. A15U G67A: the yeast fitness stood at 0.654. In the case of A15U G67C it was 0.657.

With A15G G23C C30A A42C G51C C61A G67A, the yeast fitness is at most 0.5. As for A15U C33G G50U, the yeast fitness stood at 0.527. Regarding A15G C46A, the yeast fitness worked out at 0.884. In the case of A15G C46U it was 0.987; in that of A15U C31U A36G, 0.568.

A15G G17A A40C: the yeast fitness was at most 0.5. In the case of A15G G17A C30A, the yeast fitness was 0.529. To A15G C31G U47G C49G belongs 0.545; to A15G C31A G41C G56A G58C, at most 0.5. As for A15U A36U, the yeast fitness is at most 0.5. Consider A15U A36C, for which the yeast fitness is at most 0.5.

A15U C46G C61A: the yeast fitness is 0.51. In the case of A15U C27G it was 0.531. Regarding A15U A42G C46G C61A, the yeast fitness was at most 0.5.

As to A15U C29A A43C G50C, the yeast fitness is at most 0.5.

As to A15G C31G U35C A43C A57C G58A, the yeast fitness was at most 0.5. To A15U C22U G39C belongs at most 0.5.

For A15G U19G C66U, the yeast fitness turned out to be 0.721. For the variant A15U A37U G67C, the yeast fitness was at most 0.5. In the case of A15G C61A C62G G68A it was at most 0.5. To A15G U19C G51C C55U belongs 0.582. Consider A15U G38C, for which the yeast fitness came to 0.699. To A15U C24G C30U A57U belongs 0.832; to A15G U26C G56A A69U, at most 0.5. To A15G G48A C66U belongs 0.747; to A15U A20G U28G C33U, at most 0.5; to A15U G18C G41A A69C A70G, at most 0.5.

A15U G18A A42U: the yeast fitness was 0.567.

For A15G G25A U28C U35A G38A C46G C62U, the yeast fitness amounted to 0.527.

Turning to A15U C60A G63A, the yeast fitness is at most 0.5. In the case of A15G C30A C62A it was at most 0.5; in that of A15G C62G C66G, at most 0.5; in that of A15G C62G C66U, 0.535. To A15U A45C belongs 0.803; to A15G U19G A42G, 0.702. In the case of A15U C27U A36G C61U C62U, the yeast fitness is at most 0.5. In the case of A15U C29G C31G, the yeast fitness was at most 0.5. To A15U C27U C66A belongs at most 0.5. As to A15U G39C A42C A65C, the yeast fitness is at most 0.5.

As to A15G G38A A40C G50A U54A, the yeast fitness is at most 0.5. In the case of A15G G50A G58C C66U it was at most 0.5. For A15G G23C U28A, the yeast fitness is at most 0.5. For A15U A43G U59C, the yeast fitness worked out at 0.53. In the case of A15U A37G A42C C49G C61U it was at most 0.5; in that of A15U C24A C34G G39U G58C, at most 0.5; in that of A15U C27G C49A G52U, at most 0.5. Regarding A15U A57U A70C, the yeast fitness was at most 0.5. To A15U G41C G56C belongs at most 0.5.

Consider A15G G23C C30A A42C G44A G51C, for which the yeast fitness is at most 0.5. In the case of A15G U19C it was 0.985; in that of A15G U19G, 0.985; in that of A15U C49G A70G, 0.576.

Regarding A15U G39A A57U C62G, the yeast fitness was found to be 0.502. To A15U A43U A65C belongs 0.569; to A15G C34U A40U U54C, at most 0.5. As for A15U A37C, the yeast fitness came out at 0.678. Consider A15U A37G, for which the yeast fitness came out at 0.66.

A15G U26G C55U A69U A70C: the yeast fitness is at most 0.5. In the case of A15G C31A A70U it was 0.639; in that of A15U C22G C27U A36C G39C G48C G63U A70U, at most 0.5. In the case of A15U it was 0.885; in that of A15G C62U A69C, 0.829. To A15U C27U A36G G56C belongs at most 0.5; to A15U C22G C31U C46G G63A, at most 0.5. On to A15G U54A G63C, for which the yeast fitness turned out to be 0.631. To A15G G44C A57U belongs at most 0.5; to A15G C55A, 0.727; to A15G G25A C27A G50A, 0.592. On to A15U C22U A70C, for which the yeast fitness was at most 0.5. On to A15U C34G A69U, for which the yeast fitness is at most 0.5. To A15U C46A U59C belongs at most 0.5. To A15G G50A U54A A57C belongs 0.583; to A15U A20C, 0.646; to A15U A20G, 0.772.

As for A15U C22U A57C, the yeast fitness is at most 0.5. To A15U G25C G67A belongs at most 0.5; to A15G G25A U32G A40G C60G, 0.501. To A15G G41A A43U G50C belongs at most 0.5; to A15G G17A A21C, at most 0.5.

Consider A15U G52C, for which the yeast fitness is at most 0.5. In the case of A15U G52A it was 0.606; in that of A15G G17A C33U G39C C55A G67C, 0.66.

In the case of A15G G48C G51A A65C, the yeast fitness is at most 0.5. To A15G C30G A43U C62A belongs 0.611; to A15G C31G U35C A43C, 0.586. In the case of A15G C33U A45U C62A it was at most 0.5; in that of A15G U19C A37U C49U G51A U64A, at most 0.5. As for A15G U16A A20G A42G, the yeast fitness amounted to 0.577. To A15G U54G C55U A65G belongs at most 0.5; to A15G G68A, 0.894. A15U C29A: the yeast fitness stood at 0.568.

As for A15U C29A C34U C55A, the yeast fitness was 0.519.

Consider A15G C49U C60G, for which the yeast fitness was at most 0.5. To A15G U28G A42U G48A G67A belongs at most 0.5; to A15U C24U C27U G67A, at most 0.5; to A15U A43G G56C C60U, at most 0.5. In the case of A15U C22G C31U C46G U54A it was at most 0.5; in that of A15U A65G C66A G67C, at most 0.5; in that of A15U A65G, 0.649. On to A15U A65U, for which the yeast fitness was 0.775.

Take A15U C33G C62G C66U: the yeast fitness is at most 0.5. In the case of A15U C49G G68C it was at most 0.5.
